Screens deposited in PubChem by several laboratories.
Mcl1 Noxa PPI – disrupts binding of human Mcl-1 to Noxa peptide. Q07820. TR-FRET Mcl-1/Noxa peptide binding, 2 h. inhibition, % at 21.7 µM. actives 1.5% (n = 220,000). AID 1022;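 active = compounds that cut the protein-peptide binding signal by more than 50% relative to plate controls in a single-dose test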;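 also: His-tagged Mcl-1 with rhodamine Noxa BH3 peptide and terbium anti-His antibody; 0% = Mcl-1 plus Noxa peptide wells and 100% = peptide-only wells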
Mcl1-Bid inh – Mcl-1/Bid interaction inhibition; Q07820; TR-FRET Mcl-1/Bid-Dy647 peptide binding, 1536-well; inhibition, % at 21.7 µM; actives 0.97% (n = 220,000); AID 1021;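 active = compounds that cut the binding signal by more than half at the single screening dose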;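 also: His-tagged Mcl-1 with europium anti-His antibody binding Bid BH3 peptide; 0% = Mcl-1 plus peptide wells and 100% = peptide-only wells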
Bim-Mcl-1 – disrupts Bim peptide binding to human Mcl-1; Q07820; Bead-based flow cytometry, Bim peptide-Mcl-1 binding; inhibition, % at 10 µM; actives 0.1% (n = 190,000); AID 1009; in the data active = inhibition above about 40%;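 also: 0% = no compound tracer wells and 100% = peptide blocker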
MCL1 BIM primary – inhibitors of human MCL1 binding to BIM-BH3 peptide; GST-MCL1 / FITC-Bim-BH3 fluorescence polarization; inhibition, % at 10.9 µM; actives 0.68% (n = 320,000);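 active = inhibition above the mean inhibition of all tested compounds plus 3 SD, set per campaign, cut at about 40% in these data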;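 also: 0% = DMSO wells and 100% = unlabeled Bim-BH3 peptide control; higher means more loss of mP so more displacement of Bim peptide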
T cell HTS – modulates CD8 T cell binding to vesicles | 2C CD8+ T cell-vesicle binding, flow cytometry; active compounds read low | response (vesicle binding), % at 7 µM | actives 0.068% (n = 330,000) | AID 2052;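 active = response, share of CD8 T cells binding vesicles, and their 90th percentile fluorescence all below set limits, cut at about 80% in these data, passing the limit was not always enough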;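 also: values below 100% mean blocked vesicle binding to the CD8+ T cells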
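Test system: purified 2C TCR transgenic mouse naive CD8+ T cells. Probe or stimulus: QL9-peptide-loaded Drosophila micro-vesicles bearing Ld, ICAM-1 and B7-1. Incubation: binding step 1.5 h, 37 °C, antibody labelling 20 min, ice. Measured by: flow cytometry of vesicle-bound cells.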
Pemphigus Ab inh – human desmoglein-3 autoantibody binding inhibition. P32926. actives 0.48% (n = 310,000). DSG3-coupled beads, scFv-anti-DSG3-GFP binding, flow cytometry; active compounds read low. binding (percent of control), % at 10 µM;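 active = binding more than 3 SD below its plate's average and above zero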;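 also: hits lower antibody fragment binding to DSG3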
BCLXL inh confirm – Bcl-xL (human) inhibition, MCL1 counter-screen confirmation; GST-Bcl-xL / FITC-Bim BH3 peptide FP binding; shares compounds with MCL1 BIM primary; actives 54% (n = 1,700); inhibition, % at 10.9 µM;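 active = inhibition above a cutoff equal to the mean inhibition of all tested compounds plus 3 SD, cut at about 30% in these data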;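 also: 0% = DMSO wells and 100% = unlabeled Bim BH3 control peptide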
Target sequence (Q07817 whole entry, looked up): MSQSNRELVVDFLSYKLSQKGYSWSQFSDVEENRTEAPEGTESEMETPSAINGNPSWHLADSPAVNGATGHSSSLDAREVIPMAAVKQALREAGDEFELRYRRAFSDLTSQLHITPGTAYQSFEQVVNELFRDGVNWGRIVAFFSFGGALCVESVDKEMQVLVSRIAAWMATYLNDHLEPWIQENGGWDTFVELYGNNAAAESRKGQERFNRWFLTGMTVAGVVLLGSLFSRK
MCL1 inh confirm – MCL1-BIM-BH3 interaction inhibition, confirmation | shares compounds with MCL1 BIM primary | GST-MCL1 / FITC-Bim-BH3 fluorescence polarization | inhibition, % at 10.9 µM | actives 61% (n = 1,700) | AID 2168;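 active = inhibition above the average of all tested compounds plus 3 SD, cut at about 40% in these data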;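 also: 0% = DMSO wells and 100% = unlabeled Bim-BH3 control peptide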
Starred values were filed as active, the others as inactive. An excerpt weighted towards active compounds, which were near 2.3% of everything screened.

What do the screens show for `Cn1c(=O)cc2c3c(c(N4CCCCC4)ccc31)C(=O)c1ccccc1-2`?
Mcl1 Noxa PPI: 26; Mcl1-Bid inh: -38; MCL1 BIM primary: 152*; T cell HTS: 61; Pemphigus Ab inh: 104; BCLXL inh confirm: 112*; MCL1 inh confirm: 143*

How did Cc1ccc(N2CCN(C(=O)C3CCC(=O)N(Cc4ccc(Cl)cc4)C3)CC2)c(C)c1 (stereo not given) do in these assays?
T cell HTS: 152; Pemphigus Ab inh: 100

How did CCCNC(=O)C(Cc1cccc(C#N)c1)NC(=O)c1cccc([N+](=O)[O-])c1 (stereo not given) do in these assays?
MCL1 BIM primary: -3; T cell HTS: 694; Pemphigus Ab inh: 95

How did Nc1cc(C(=O)O)c(N)c2c1C(=O)c1ccccc1C2=O do in these assays?
Mcl1 Noxa PPI: 96*; Mcl1-Bid inh: -86; MCL1 BIM primary: 180*; T cell HTS: 211; Pemphigus Ab inh: 103; BCLXL inh confirm: 161*; MCL1 inh confirm: 195*

Results for Oc1cccc2cc3cccc(O)c3c(O)c12 ?
Mcl1 Noxa PPI: 97*; Mcl1-Bid inh: -6; Bim-Mcl-1: 1; MCL1 BIM primary: 51*; T cell HTS: 480; Pemphigus Ab inh: 83; BCLXL inh confirm: 43*; MCL1 inh confirm: 50*

What do the screens show for `O=C(Nc1cccc([N+](=O)[O-])c1)c1ccccc1`?
Mcl1 Noxa PPI: 9; Mcl1-Bid inh: -4; MCL1 BIM primary: 3; T cell HTS: 367; Pemphigus Ab inh: 73

Results for COc1ccc(Cl)cc1NC(=O)CN(C)C(=O)CCSc1ccc(C)cc1 ?
MCL1 BIM primary: -3; T cell HTS: 278; Pemphigus Ab inh: 102

Results for C#CCOc1ccccc1/C=N/NC(=O)c1ccccc1OCc1ccccc1 ?
MCL1 BIM primary: 5; T cell HTS: 90; Pemphigus Ab inh: 113

How did CCCCn1c(=O)[nH]c2nc3cc(N)ccc3nc2c1=O do in these assays?
Mcl1 Noxa PPI: -141; Mcl1-Bid inh: -64; Bim-Mcl-1: -1; MCL1 BIM primary: active; T cell HTS: 208; Pemphigus Ab inh: 90; BCLXL inh confirm: active; MCL1 inh confirm: active

What do the screens show for `O=C(COc1ccc(S(=O)(=O)N2CCCC2)cc1)NCc1cccnc1`?
MCL1 BIM primary: -2; T cell HTS: 263; Pemphigus Ab inh: 87

Results for CCCOc1ccc(C(=O)NCCC(=O)NCCCC(=O)OCC)cc1 ?
Mcl1-Bid inh: -21; Bim-Mcl-1: 3; MCL1 BIM primary: 1; T cell HTS: inactive; Pemphigus Ab inh: 93

What do the screens show for `CCOC(=O)C1=C(C)NC(C)=C(C(=O)OCC)C1C(=O)OCC(N)=O`?
Mcl1 Noxa PPI: -4; Mcl1-Bid inh: -48; Bim-Mcl-1: 1; MCL1 BIM primary: 110*; T cell HTS: 290; Pemphigus Ab inh: 121; BCLXL inh confirm: 5; MCL1 inh confirm: 8

What do the screens show for `Cc1ccc(-c2ocnc2C(=O)N2CCOCC2)cc1`?
MCL1 BIM primary: 2; T cell HTS: 244; Pemphigus Ab inh: 90

What do the screens show for `CCN1C[C@@H]2[C@@H]3C(=O)N(Cc4ccccc4)C(=O)[C@@H]3[C@](C)(C1=O)N2C(=O)c1ccc(F)cc1`?
Pemphigus Ab inh: 100

How did O=S(=O)(O)c1cccc2c(N=Nc3ccc(O)c4ncccc34)cccc12 do in these assays?
MCL1 BIM primary: 72*; T cell HTS: 69; Pemphigus Ab inh: 89; BCLXL inh confirm: 34*; MCL1 inh confirm: 82*

What do the screens show for `COc1ccc(C2CC(=O)C(C=NCCCO)=C(O)C2)cc1` (stereo not given)?
MCL1 BIM primary: 80*; T cell HTS: 763; Pemphigus Ab inh: 115; BCLXL inh confirm: 61*; MCL1 inh confirm: 85*

How did Cn1nnnc1SCC(=O)Nc1ncc(C(F)(F)F)cc1Cl do in these assays?
T cell HTS: 510; Pemphigus Ab inh: 95
